Measurements: ChEMBL document CHEMBL4689842, “EUbOPEN Chemogenomics Library wave 1” (2021)
“And” between values parts separate entries of the source, which are not always exact repeats. Equal entries are not always repeated.

System: Fibroblast
Assay: Multiplex assay against human fibroblast
Type: toxicity, cell-based
Procedure, shortened: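 Per cents of healthy-nucleus cells form the tubulin, mitochondrial-mass and membrane-permeability phenotype values. Live cells were stained at seeding with Hoechst33342, BioTracker Green Microtubule Cytoskeleton Dye, MitoTracker Red and Annexin V Alexa Fluor 680. After compound addition they were imaged on a CQ1 microscope at 37°C and 5% CO2, and CellPathfinder machine-learning gating split them into Hoechst high-intensity objects or normal cells, normal cells into healthy, pyknosed or fragmented nuclei, and pyknosed cells into mitotic or apoptotic.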

[1] = 12 h, 1 µM, compound concentration 1 uM, replicate 1
[2] = 12 h, 1 µM, compound concentration 1 uM, replicate 2
[3] = 12 h, 10 µM, compound concentration 10 uM, replicate 1
[4] = 12 h, 10 µM, compound concentration 10 uM, replicate 2
[5] = 24 h, 1 µM, compound concentration 1 uM, replicate 1
[6] = 24 h, 1 µM, compound concentration 1 uM, replicate 2
[7] = 24 h, 10 µM, compound concentration 10 uM, replicate 1
[8] = 24 h, 10 µM, compound concentration 10 uM, replicate 2

CC(=O)O[C@H]1C(=O)[C@@]2(C)[C@H]([C@H](OC(=O)c3ccccc3)[C@]3(O)C[C@H](OC(=O)[C@H](O)[C@@H](NC(=O)c4ccccc4)c4ccccc4)C(C)=C1C3(C)C)[C@]1(OC(C)=O)CO[C@@H]1C[C@@H]2O [PACLITAXEL]
Population Apoptotic (%) [1]: 55% and 76%
Population Fragmented Nuclei (%) [1]: 25% and 15%
Population Healthy Nuclei (%) [1]: 66% and 75%
Population Hoechst High Intensity Objects (%) [1]: 11% and 8%
Population Membrane Permeable-Phenotype (%) [1]: 5%
Population Mitochondria Different-Phenotype (%) [1]: 3% and 2%
Population Mitotic Cells (%) [1]: 45% and 23%
Population Normal (%) [1]: 88% and 91%
Population Pyknosed Nuclei (%) [1]: 8% and 9%
Population Tubulin-Different-Phenotype (%) [1]: 0%
Total Cell Count [1]: 281 and 246
Population Fragmented Nuclei (%) [2]: 46% and 34%
Population Healthy Nuclei (%) [2]: 35% and 59%
Population Hoechst High Intensity Objects (%) [2]: 32% and 39%
Population Mitochondria Different-Phenotype (%) [2]: 10% and 15%
Population Mitotic Cells (%) [2]: 40% and 100%
Population Normal (%) [2]: 67% and 60%
Population Pyknosed Nuclei (%) [2]: 18% and 6%
Population Tubulin-Different-Phenotype (%) [2]: 10% and 26%
Total Cell Count [2]: 80 and 73
Population Apoptotic (%) [3]: 81% [middle of 4 runs]
Population Fragmented Nuclei (%) [3]: 23% and 24%
Population Healthy Nuclei (%) [3]: 61% [middle of 4 runs]
Population Hoechst High Intensity Objects (%) [3]: 12% [middle of 4 runs]
Population Membrane Permeable-Phenotype (%) [3]: 5% and 3%
Population Mitochondria Different-Phenotype (%) [3]: 5% and 4% and 2%
Population Mitotic Cells (%) [3]: 26% [middle of 4 runs]
Population Normal (%) [3]: 88% and 90% and 79% and 87%
Population Pyknosed Nuclei (%) [3]: 14% and 21% and 11%
Total Cell Count [3]: 304 [middle of 4 runs]
Population Fragmented Nuclei (%) [4]: 58% [middle of 4 runs]
Population Healthy Nuclei (%) [4]: 42% [middle of 4 runs]
Population Hoechst High Intensity Objects (%) [4]: 37% [middle of 4 runs]
Population Normal (%) [4]: 68% and 62% and 51% and 72%
Population Pyknosed Nuclei (%) [4]: 7% and 6% and 8%
Population Tubulin-Different-Phenotype (%) [4]: 9% [middle of 4 runs]
Total Cell Count [4]: 93 and 80 and 115
Population Apoptotic (%) [5]: 48% and 38%
Population Fragmented Nuclei (%) [5]: 18% and 13%
Population Healthy Nuclei (%) [5]: 70% and 74%
Population Hoechst High Intensity Objects (%) [5]: 14% and 13%
Population Membrane Permeable-Phenotype (%) [5]: 5% and 4%
Population Mitotic Cells (%) [5]: 52% and 61%
Population Normal (%) [5]: 85% and 86%
Population Pyknosed Nuclei (%) [5]: 11%
Total Cell Count [5]: 264 and 252
Population Fragmented Nuclei (%) [6]: 54% and 48%
Population Healthy Nuclei (%) [6]: 28% and 48%
Population Hoechst High Intensity Objects (%) [6]: 33% and 29%
Population Membrane Permeable-Phenotype (%) [6]: 13% and 11%
Population Mitochondria Different-Phenotype (%) [6]: 0% and 7%
Population Mitotic Cells (%) [6]: 44% and 100%
Population Normal (%) [6]: 66% and 70%
Total Cell Count [6]: 80 and 77
Population Apoptotic (%) [7]: 71% [middle of 4 runs]
Population Fragmented Nuclei (%) [7]: 26% [middle of 4 runs]
Population Healthy Nuclei (%) [7]: 64% [middle of 4 runs]
Population Hoechst High Intensity Objects (%) [7]: 15% [middle of 4 runs]
Population Mitochondria Different-Phenotype (%) [7]: 2% and 0%
Population Normal (%) [7]: 85% and 87% and 84% and 75%
Population Pyknosed Nuclei (%) [7]: 16% and 15%
Total Cell Count [7]: 291 and 285 and 333
Population Apoptotic (%) [8]: 44% [middle of 4 runs]
Population Fragmented Nuclei (%) [8]: 62% [middle of 4 runs]
Population Healthy Nuclei (%) [8]: 40% and 28% and 26%
Population Hoechst High Intensity Objects (%) [8]: 35% [middle of 4 runs]
Population Membrane Permeable-Phenotype (%) [8]: 17% [middle of 4 runs]
Population Normal (%) [8]: 68% and 64% and 53% and 72%
Population Pyknosed Nuclei (%) [8]: 11% [middle of 4 runs]
Total Cell Count [8]: 93 [middle of 4 runs]

CNC(=O)c1cc(Oc2ccc(NC(=O)Nc3cc(C(C)(C)C)nn3-c3ccc4ncccc4c3)c(F)c2)ccn1 [REBASTINIB]
Population Apoptotic (%) [1]: 90%
Population Fragmented Nuclei (%) [1]: 24%
Population Healthy Nuclei (%) [1]: 66%
Population Hoechst High Intensity Objects (%) [1]: 10%
Population Membrane Permeable-Phenotype (%) [1]: 4%
Population Mitochondria Different-Phenotype (%) [1]: 2%
Population Mitotic Cells (%) [1]: 10%
Population Normal (%) [1]: 89%
Population Pyknosed Nuclei (%) [1]: 9%
Population Tubulin-Different-Phenotype (%) [1]: 4%
Total Cell Count [1]: 237
Population Apoptotic (%) [2]: 40%
Population Fragmented Nuclei (%) [2]: 56%
Population Healthy Nuclei (%) [2]: 32%
Population Hoechst High Intensity Objects (%) [2]: 38%
Population Membrane Permeable-Phenotype (%) [2]: 26%
Population Mitochondria Different-Phenotype (%) [2]: 6%
Population Mitotic Cells (%) [2]: 60%
Population Normal (%) [2]: 61%
Population Pyknosed Nuclei (%) [2]: 10%
Population Tubulin-Different-Phenotype (%) [2]: 26%
Total Cell Count [2]: 75
Population Apoptotic (%) [3]: 59%
Population Fragmented Nuclei (%) [3]: 20%
Population Healthy Nuclei (%) [3]: 59%
Population Hoechst High Intensity Objects (%) [3]: 8%
Population Membrane Permeable-Phenotype (%) [3]: 10%
Population Mitochondria Different-Phenotype (%) [3]: 16%
Population Mitotic Cells (%) [3]: 40%
Population Normal (%) [3]: 91%
Population Pyknosed Nuclei (%) [3]: 19%
Population Tubulin-Different-Phenotype (%) [3]: 44%
Total Cell Count [3]: 238
Population Apoptotic (%) [4]: 85%
Population Fragmented Nuclei (%) [4]: 54%
Population Healthy Nuclei (%) [4]: 24%
Population Hoechst High Intensity Objects (%) [4]: 45%
Population Membrane Permeable-Phenotype (%) [4]: 0%
Population Mitochondria Different-Phenotype (%) [4]: 37%
Population Mitotic Cells (%) [4]: 14%
Population Normal (%) [4]: 55%
Population Pyknosed Nuclei (%) [4]: 21%
Population Tubulin-Different-Phenotype (%) [4]: 50%
Total Cell Count [4]: 60
Population Apoptotic (%) [5]: 83%
Population Fragmented Nuclei (%) [5]: 24%
Population Healthy Nuclei (%) [5]: 64%
Population Hoechst High Intensity Objects (%) [5]: 12%
Population Membrane Permeable-Phenotype (%) [5]: 2%
Population Mitochondria Different-Phenotype (%) [5]: 2%
Population Mitotic Cells (%) [5]: 16%
Population Normal (%) [5]: 87%
Population Pyknosed Nuclei (%) [5]: 11%
Population Tubulin-Different-Phenotype (%) [5]: 3%
Total Cell Count [5]: 239
Population Apoptotic (%) [6]: 33%
Population Fragmented Nuclei (%) [6]: 56%
Population Healthy Nuclei (%) [6]: 37%
Population Hoechst High Intensity Objects (%) [6]: 30%
Population Membrane Permeable-Phenotype (%) [6]: 5%
Population Mitochondria Different-Phenotype (%) [6]: 10%
Population Mitotic Cells (%) [6]: 66%
Population Normal (%) [6]: 69%
Population Pyknosed Nuclei (%) [6]: 5%
Population Tubulin-Different-Phenotype (%) [6]: 31%
Total Cell Count [6]: 73
Population Apoptotic (%) [7]: 52%
Population Fragmented Nuclei (%) [7]: 24%
Population Healthy Nuclei (%) [7]: 57%
Population Hoechst High Intensity Objects (%) [7]: 14%
Population Membrane Permeable-Phenotype (%) [7]: 4%
Population Mitochondria Different-Phenotype (%) [7]: 28%
Population Mitotic Cells (%) [7]: 47%
Population Normal (%) [7]: 85%
Population Pyknosed Nuclei (%) [7]: 17%
Population Tubulin-Different-Phenotype (%) [7]: 54%
Total Cell Count [7]: 229
Population Apoptotic (%) [8]: 70%
Population Fragmented Nuclei (%) [8]: 52%
Population Healthy Nuclei (%) [8]: 22%
Population Hoechst High Intensity Objects (%) [8]: 33%
Population Membrane Permeable-Phenotype (%) [8]: 33%
Population Mitochondria Different-Phenotype (%) [8]: 44%
Population Mitotic Cells (%) [8]: 30%
Population Normal (%) [8]: 66%
Population Pyknosed Nuclei (%) [8]: 25%
Population Tubulin-Different-Phenotype (%) [8]: 44%
Total Cell Count [8]: 60
